Assay outcomes as filed in PubChem.
This is a sample that favours compounds with a hit; in the whole collection about 1.4% have one here.
GASC-1 inh: inhibitors of human GASC-1 (JMJD2C) demethylase | Q9H3R0 | GST-JMJD2C(1-420) H3K9me3 demethylation, DELFIA europium | inhibition, % at 2.35 µM | 0.069% of 330,000 active | AID 2099;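 active = more than half of a compound's replicate wells show inhibition beyond 50%, single wells judged on their own value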;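 note: signal counts dimethyl H3K9 product captured on neutravidin plate; 0% = median of DMSO wells and 100% = 0.3 times that DMSO median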
Target sequence (Q9H3R0 1-420 limits assumed): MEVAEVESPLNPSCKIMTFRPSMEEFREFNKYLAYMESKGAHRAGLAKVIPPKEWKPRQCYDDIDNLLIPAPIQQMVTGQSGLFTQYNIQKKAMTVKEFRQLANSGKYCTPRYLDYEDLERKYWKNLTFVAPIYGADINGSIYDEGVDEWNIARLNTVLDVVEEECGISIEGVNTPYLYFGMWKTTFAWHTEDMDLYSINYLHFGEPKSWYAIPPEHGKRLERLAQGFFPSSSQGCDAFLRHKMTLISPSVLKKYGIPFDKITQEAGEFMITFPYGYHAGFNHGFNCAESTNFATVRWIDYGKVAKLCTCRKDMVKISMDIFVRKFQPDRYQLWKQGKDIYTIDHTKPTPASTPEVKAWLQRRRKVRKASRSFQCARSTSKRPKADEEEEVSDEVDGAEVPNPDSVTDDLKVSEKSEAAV
Mot1-301 SUMO: blocks SUMOylation pathway, rescuing yeast Mot1-301 growth. S. cerevisiae Mot1-301 growth rescue, ATP luminescence, 38.5C; percent above DMSO median, 100 means doubled. growth rescue, % at 18.8 µM. 1% of 320,000 active. AID 2716;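 active = every valid replicate shows activation above 250% relative to neutral control wells; inactive = the rest, any valid replicate at or below 250%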;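 note: OY570 slx delta 5 strain wells were the positive control but not used for scaling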
HIF act: HIF pathway transcriptional activation; U2OS HRE-luciferase reporter, luminescence; normalized: DMSO 0%, desferrioxamine 100%; 0.32% of 300,000 active; activation, % at 7.5 µM (by protocol);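 active = mean activation of at least 10% of the iron chelator positive control signal, with at least half of replicates also reaching 10%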
T cell HTS: modulates CD8 T cell binding to vesicles. 2C CD8+ T cell-vesicle binding, flow cytometry; stronger effect = lower value. response (vesicle binding), % at 7 µM. 0.068% of 330,000 active;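 active = response, share of CD8 T cells binding vesicles, and their 90th percentile fluorescence all below set limits, cut at about 80% in these data, passing the limit was not always enough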;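 note: values below 100% mean blocked vesicle binding to the CD8+ T cells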
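System: murine 2C transgenic CD8+ T lymphocytes; also added: QL9-loaded Drosophila micro-vesicles; times: binding 1.5 h at 37 °C; measured by: flow cytometry, PE anti-B7-1 (FL2) versus Alexa647 anti-CD8 (FL8), PFA-fixed; control set: Peptide-free naked vesicles (low) and QL9 vesicles with 0.7% DMSO vehicle (high)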
Mot1 SUMO dose: inhibits SUMO pathway, affecting Mot1-301 yeast growth. shares compounds with Mot1-301 SUMO. S. cerevisiae Mot1-301 galactose growth, ATP luminescence, 24 h; -100 = growth of slx-deleted rescue strain. growth activity, percent, % at 42 µM. 2,300 tested, under 10 active. AID 493004;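 active = Signal drops as the depositor expects, and the fitted half-maximal dose is no more than ten times the top valid tested dose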;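 note: more negative values mean stronger growth rescue toward the control strain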
Starred values were filed as active, the others as inactive; i = inactive; · = not tested or not shown; + = active, no number; [ ] = remark or other dose.

SMILES | GASC-1 inh | Mot1-301 SUMO | HIF act | T cell HTS | others
O=C(NCCCN1CCN(c2ccccc2F)CC1)Nc1ccccc1[N+](=O)[O-] | -5.0 | 446.5* | 252.4* | 159.2 | Mot1 SUMO dose=-0.1
CCn1c(=O)c(C(=O)NCCc2ccccc2)c(O)c2ccccc21 | 5.1 | 3.1 | -0.4 | 454.7
O=C1c2ccc([N+](=O)[O-])cc2C(=O)N1Cc1cccnc1 | 52.5* | -11.1 | -0.3 | 362.6
COc1ccc(-c2csc(NC(=O)C3CSC4(C)CCC(=O)N34)n2)cc1 (centres undefined) | 4.8 | 390.8* | · | 548.8 | Mot1 SUMO dose=0.8
CCC1(c2ccccc2)NC(=O)N(CC(=O)N2CC(=O)Nc3ccccc32)C1=O (centres undefined) | 16.8 | 34.5 | · | i
CCOC(=O)c1cc(-c2ccccc2)nn1CCC#N | 10.8 | -13.9 | 1.0 | 422.2
O=C(c1cc2c(ccc3ccccc32)oc1=O)N1CCCC1 | 0.7 | 495.2* | -0.2 | 184.1 | Mot1 SUMO dose=0.2
CCc1ccccc1NC(=O)C1CCN(S(C)(=O)=O)CC1 | 5.7 | 6.4 | 0.1 | 147.7
CN(C)/N=C/C=C1\CC/C(=C\c2ccc(Br)cc2)C1=O | -17.0 | 14.1 | 3.6 | 628.3
CCCOc1ccc(N2C(=O)CC(N3CCC(C(=O)OCC)CC3)C2=O)cc1 (centres undefined) | 2.9 | 771.8* | -0.5 | i | Mot1 SUMO dose=-0.4
COc1ccc(C2=NOC(Cn3nc(-c4ccccc4)cc3C(=O)NCc3ccccc3OC)C2)cc1 (centres undefined) | · | 15.8 | · | 318.8
Cc1cccc(OCc2nnc(SCC(=O)O)n2-c2ccccc2)c1 | 8.8 | + | -20.0 | 197.5 | Mot1 SUMO dose=0.7
CSc1ccccc1-n1nnnc1SCC(=O)Nc1ccccc1C | 8.8 | 505.9* | -0.2 | 552.1 | Mot1 SUMO dose=0.2
COc1ccccc1C(CNC(=O)C(CCSC)NS(=O)(=O)c1ccccc1F)N1CCCC1 (centres undefined) | -31.9 | 10.3 | 0.2 | 142.7
CC(C(=O)N1c2ccc(F)cc2CCC1C)N1C(=O)c2ccccc2C1=O (centres undefined) | 12.3 | 262.2* | -14.4 | 0.0
CC1C(=O)N2CCCc3cc(S(=O)(=O)NCc4ccccc4Cl)cc1c32 (centres undefined) | 12.6 | 4.5 | 0.0 | 429.9
O=C(O)c1cccc(C(=O)O)c1 | -1.0 | 384.2* | 0.6 | 444.0
COc1ccc(COC(=O)N/N=C(\C)CC(=O)Nc2ccc(Cl)cn2)cc1 | -22.2 | 7.2 | 0.7 | 863.1
Cc1ccc(S(=O)(=O)Nc2cc(-c3ccc(Cl)cc3)nn2C)cc1 | 0.7 | -12.2 | 18.8* | 239.1
COc1ccc(-c2cc(C(=O)NCC3CCCO3)on2)cc1OC (centres undefined) | 7.3 | 20.0 | 0.0 | 781.0
CC(=O)/C(N)=N/Nc1cccc(Cl)c1 | -9.1 | 436.7* | 0.0 | 193.5 | Mot1 SUMO dose=-1.1
O=C(COC(=O)c1ccc(S(=O)(=O)N2CCOCC2)cc1)Nc1ccccc1OC(F)F | 7.0 | 3.2 | · | 0.0*
CN(C(=O)C1CCCO1)c1nnc(-c2cnccn2)s1 (centres undefined) | 3.1 | 519.2* | 4.7 | 292.0 | Mot1 SUMO dose=0.0
COc1ccc2ccccc2c1/C=N/Nc1ccc(Cl)c(C(=O)O)c1 | 1.1 | -6.2 | -0.3 | 348.9
Cc1c(C(=O)OCC(=O)c2ccc3c(c2)OCCO3)oc2ccccc12 | -29.5 | 312.1* | -37.1 | 209.3
SMILES | GASC-1 inh | Mot1-301 SUMO | HIF act | T cell HTS | others
CCOC(=O)C1CCCN(CCC(=O)Nc2ccc(Br)c(C)c2)C1 (centres undefined) | -15.1 | 11.6 | -20.1 | 123.3
COc1ccc(NC(=O)CN(C)C(=O)C(C)N2C(=O)c3ccccc3C2=O)cc1 (centres undefined) | -8.1 | 247.1 | -0.2 | 111.7
Cc1ccc(S(=O)(=O)N2CCN(C(=O)CSc3n[nH]c(N)n3)CC2)c(C)c1 | 1.0 | -0.1 | · | 292.0
O=C(CSc1nc(=O)n2ccccc2n1)N1CCN(c2ccccc2)CC1 | -4.3 | 559.0* | -0.1 | 561.6 | Mot1 SUMO dose=0.6
CC(C)CNS(=O)(=O)c1ccc(CCC(=O)NCCc2ccccc2)cc1 | -3.6 | 6.9 | -0.3 | 548.4
O=c1c2ccccc2ncn1Cc1ccc2c(c1)OCO2 | -7.3 | 427.7* | -1.0 | 372.5 | Mot1 SUMO dose=0.6
CCc1ccccc1N1C(=O)C2CC=CCC2C1=O (centres undefined) | -4.6 | 6.5 | -1.2 | 182.3
O=C(CSC1=NC(=O)C(Cc2ccccc2)C(=O)N1)Nc1ncc(Br)cc1Br (centres undefined) | 11.7 | 327.2* | 0.3 | 295.4
CCCCSc1cc(C)nc(N)n1 | -10.2 | 103.7 | 1.2 | 356.8
Cc1n[nH]c(C)c1S(=O)(=O)N(CC(=O)NC1CCCC1)c1ccc(C(C)C)cc1 | -6.5 | 633.9* | · | 212.6 | Mot1 SUMO dose=-0.5[21 µM]
CCOc1ccc(NC(=O)CSc2nnc(Cn3cnc4ccccc43)n2C)cc1 | -4.1 | 12.5 | 19.8* | 407.4
CCC(C)[C@H](N)c1nnc(SCC(=O)Nc2cccc(Cl)c2)o1 (some centres undefined) | -0.3 | 557.6* | 0.1 | 275.2 | Mot1 SUMO dose=-0.5
COc1ccc(NC(=O)CSc2nnnn2-c2ccccc2OC)c(OC)c1 | -13.8 | 2.8 | 0.0 | 204.3
CNS(=O)(=O)c1cn(CC(=O)N(C)Cc2ccccc2)cc1S(=O)(=O)NC | 0.4 | 9.0 | 0.8 | 295.2
CCN(CC)c1nc(Nc2ccc(Cl)cc2)nc(OCC#N)n1 | 8.6 | 734.7* | -0.8 | 373.2 | Mot1 SUMO dose=0.8
COc1ccc(OC)c(C=NNC(=O)c2ccccc2NS(=O)(=O)c2cccs2)c1 | -3.0 | -22.7 | · | 186.7
CCOc1ccc(-n2cc(C(=O)NCCOC)c3cc(OC)c(OC)cc3c2=O)cc1 | -7.2 | 810.0* | 0.1 | 117.4 | Mot1 SUMO dose=-0.2
Cc1ccc(C(=O)Nc2ncccc2O)cc1S(=O)(=O)N1CCCCC1 | 4.8 | -1.6 | -8.3 | 883.3
COc1ccccc1NC(=S)N(Cc1cccs1)C1CCCC1 | -1.1 | -16.3 | -0.6 | 174.3
O=C(CSc1ncccn1)Nc1ccc2c(c1)CCC2 | 2.4 | 8.2 | 0.5 | 294.7
CCn1nc(C(=O)OCc2cccc(S(=O)(=O)N(C)C)c2)c2ccccc2c1=O | 0.5 | 849.8* | -0.3 | 79.5 | Mot1 SUMO dose=-0.6
Cc1noc(C)c1S(=O)(=O)N1CCCC(C(=O)NCC2CCCO2)C1 (centres undefined) | -19.0 | + | -0.7 | 316.3 | Mot1 SUMO dose=0.5
CCOC(=O)N1CCN(C(=O)CNC(=O)c2nn(-c3ccc(OC)c(OC)c3)c(=O)c3ccccc23)CC1 | 28.6 | 496.7* | -0.3 | 164.5 | Mot1 SUMO dose=0.8
COC(=O)/C=C/C(=O)N1CCN(c2ccccc2)CC1 | 5.3 | -8.7 | -0.5 | 271.4
CCCCc1nnc(NC(=O)c2ccc3[nH]c(=O)c(=O)[nH]c3c2)s1 | 15.8 | -14.2 | 197.3* | 164.0
SMILES | GASC-1 inh | Mot1-301 SUMO | HIF act | T cell HTS | others
CC(=O)Nc1nc2c(s1)C(=O)NCCC2 | 1.6 | 18.6 | -1.1 | 223.7
CCCCC(=O)NC(=S)Nc1cccc(C(=O)O)c1 | 8.8 | + | -0.1 | 158.2 | Mot1 SUMO dose=-0.4
COc1ccc(-n2nc(C(=O)NCC(=O)N3CCCC3)c3ccccc3c2=O)c(OC)c1 | 5.6 | + | 0.0 | 561.6 | Mot1 SUMO dose=1.3
Cc1ccccc1P(=O)(CO)c1ccccc1C | -1.1 | 413.9* | -0.1 | 139.3 | Mot1 SUMO dose=0.6
O=C1COc2ccc(C(=O)COC(=O)c3ncc(Cl)c(Cl)c3Cl)cc2N1 | -10.4 | 851.5* | 0.1 | 270.4 | Mot1 SUMO dose=0.4
CS(=O)(=O)c1cccc(C(=O)N(CCc2ccccc2)Cc2cccs2)c1 | -18.6 | 244.8 | 15.0* | 140.7
COc1ccc(C(CNC(=O)c2cccc(S(=O)(=O)NCc3ccccc3)c2)N2CCOCC2)cc1 (centres undefined) | 5.7 | -9.6 | -0.1 | 421.2
Cc1nn(Cc2ccc(C(=O)Nc3ccccc3C(F)(F)F)o2)c(C)c1Br | 5.3 | 440.0* | -0.2 | 365.0 | Mot1 SUMO dose=0.3
